In ChEMBL document CHEMBL1759993, “Synthesis and SAR of novel benzoxaboroles as a new class of β-lactamase inhibitors” (Bioorg Med Chem Lett, 2011):
Active and inactive are the calls of the source. The calls are words filed in the database; no cut-off is given here.

Assays:
Beta-lactamase = Beta-lactamase (Enterobacter cloacae, UniProt P05364); assay: Inhibition of Enterobacter cloacae P99 beta-lactamase AmpC P99 using nitrocefin as substrate after 30 mins by spectrophotometric analysis
How it was run: (§1)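 Substrate level differed between class A and class C enzymes. Fraction inhibited was taken as the rate with inhibitor over the rate without. IC50 was read from log[inhibitor] dose–response curves.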

[1] = Inhibition of beta-lactamase CTX-M9a using nitrocefin as substrate after 30 mins by spectrophotometric analysis; how it was run: as §1
[2] = Inhibition of beta-lactamase TEM1 using nitrocefin as substrate after 30 mins by spectrophotometric analysis; how it was run: as §1
[3] = Inhibition of beta-lactamase CMY-2 using nitrocefin as substrate after 30 mins by spectrophotometric analysis; how it was run: as §1
[4] = Inhibition of beta-lactamase CMY-2 expressed in Escherichia coli SYN2549 assessed as potentiation of ceftazidime-mediated antibacterial activity at 8 ug/ml
[5] = biological target: Beta-lactamase (Enterobacter cloacae) (UniProt P05364); assay: Inhibition of Enterobacter cloacae P99 beta-lactamase AmpC P99 assessed as potentiation of ceftazidime-mediated antibacterial activity at 8 ug/ml
Sequence of Beta-lactamase (Enterobacter cloacae) (P05364 21-381 limits assumed): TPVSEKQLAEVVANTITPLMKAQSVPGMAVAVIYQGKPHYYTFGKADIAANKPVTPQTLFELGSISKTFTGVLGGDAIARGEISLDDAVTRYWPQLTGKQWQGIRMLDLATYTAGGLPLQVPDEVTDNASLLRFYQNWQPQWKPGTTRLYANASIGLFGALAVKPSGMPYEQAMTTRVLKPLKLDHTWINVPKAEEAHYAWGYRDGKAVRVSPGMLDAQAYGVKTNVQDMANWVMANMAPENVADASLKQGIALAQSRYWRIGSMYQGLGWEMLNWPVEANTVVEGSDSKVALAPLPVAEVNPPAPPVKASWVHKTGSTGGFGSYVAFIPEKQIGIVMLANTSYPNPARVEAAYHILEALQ

Sequence of Beta-lactamase (P05364 whole entry): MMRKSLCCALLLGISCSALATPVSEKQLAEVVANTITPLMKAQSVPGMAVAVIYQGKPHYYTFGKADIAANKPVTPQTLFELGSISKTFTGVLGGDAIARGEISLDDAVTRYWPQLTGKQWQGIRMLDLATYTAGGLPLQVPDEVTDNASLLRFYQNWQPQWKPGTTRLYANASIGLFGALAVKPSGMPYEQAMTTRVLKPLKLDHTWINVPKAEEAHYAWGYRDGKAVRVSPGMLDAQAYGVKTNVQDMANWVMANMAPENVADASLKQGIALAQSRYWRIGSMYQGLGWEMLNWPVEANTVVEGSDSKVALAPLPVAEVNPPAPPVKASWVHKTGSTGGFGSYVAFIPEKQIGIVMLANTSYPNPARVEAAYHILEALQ

| Compound | Ki (Beta-lactamase) | Ki [1] | Ki [2] | Ki [3] | Activity [4] | Activity [5] |
| --- | --- | --- | --- | --- | --- | --- |
| O=S(=O)(c1ccccc1)c1ccc2c(c1)B(O)OC2 | 63.2 µM | > 32 µM | 11.2 µM | 108 µM |  |  |
| OB1OCc2ccc(C(O)c3ccccc3)cc21 (stereo unspecified) | 7.28 µM | > 32 µM | > 37 µM | 8.42 µM |  |  |
| OB1OCc2ccc(Cc3ccccc3)cc21 | 19.8 µM | > 32 µM | > 37 µM | 25.6 µM |  |  |
| O=C(c1ccccc1)c1ccc2c(c1)B(O)OC2 | 28.5 µM | > 32 µM | 10.6 µM | 46.9 µM |  |  |
| COc1ccc(Oc2ccc3c(c2)B(O)OC3)cc1 | 6 µM | 14.1 µM | 4.34 µM | > 46 µM |  |  |
| O=C(Nc1ccc2c(c1)B(O)OC2)c1ccccc1 | 46.6 µM | > 32 µM | > 37 µM | > 138 µM |  |  |
| CN(C)Cc1cccc(Oc2ccc3c(c2)B(O)OC3)c1 | 7.72 µM |  |  |  |  |  |
| [O-][S+](c1ccccc1)c1ccc2c(c1)B(O)OC2 (stereo unspecified) | 58 µM | > 32 µM | 4.87 µM | 59.3 µM |  |  |
| O=C(O)c1cnc(Oc2ccc3c(c2)B(O)OC3)cn1 | 0.02 µM | > 32 µM | 20.4 µM |  | Active | Active |
| O=C(ONc1ccccc1)c1ccc2c(c1)B(O)OC2 | 16 µM | > 32 µM | > 37 µM | 13.8 µM |  |  |
| CN(C)Cc1ccc(Oc2ccc3c(c2)B(O)OC3)cc1 | 40.6 µM |  |  |  |  |  |
| OB1OCc2ccc(Sc3ccccc3)cc21 | 9.09 µM | > 32 µM | 1.76 µM | 12.7 µM |  |  |
| CCOC(=O)c1ccc(Oc2ccc3c(c2)B(O)OC3)cc1 | 5.55 µM | > 32 µM | 3.11 µM |  |  |  |
| O=C(O)c1cnc(Oc2ccc3c(c2)B(O)OC3)nc1 | 0.08 µM | > 32 µM | 14.7 µM | 0.07 µM |  |  |
| NCc1ccc(Oc2ccc3c(c2)B(O)OC3)cc1 | 13.3 µM |  |  |  |  |  |
| OB1OCc2ccc(Nc3ccccc3)cc21 | 4.73 µM | > 32 µM | > 37 µM | 13.8 µM |  |  |

More lines, now with the values ahead:

| Ki (Beta-lactamase) | Ki [1] | Ki [2] | Ki [3] | Activity [4] | Activity [5] | Compound |
| --- | --- | --- | --- | --- | --- | --- |
| 2.75 µM | 0.69 µM | 1.01 µM | 6.09 µM |  |  | Nc1cccc(Oc2ccc3c(c2)B(O)OC3)c1 |
| 0.71 µM | 1.89 µM | 1.02 µM | 1.51 µM |  |  | OB1OCc2ccc(Oc3ccccc3)cc21 |
| 1.35 µM | 1.1 µM | 1.4 µM | 2.65 µM |  |  | COc1cccc(Oc2ccc3c(c2)B(O)OC3)c1 |
| 8.4 µM | 1.92 µM | 1.36 µM | 8.43 µM |  |  | OCc1cccc(Oc2ccc3c(c2)B(O)OC3)c1 |
| 0.02 µM |  |  |  |  |  | O=C(O)c1ccc(Oc2ccc3c(c2)B(O)OC3)cc1 |
| 2.27 µM | 8.75 µM | 1.08 µM | 74.5 µM |  |  | OB1OCc2ccc(Oc3cccc(OCc4ccccc4)c3)cc21 |
| 3.33 µM |  |  |  |  |  | NCc1cccc(Oc2ccc3c(c2)B(O)OC3)c1 |
| 1.44 µM |  |  |  |  |  | O=C(O)c1cccc(Oc2ccc3c(c2)B(O)OC3)c1 |
|  | 0.816 µM |  | 3.12 µM |  |  | OB1OCc2ccc(Oc3cccc(O)c3)cc21 |
| 8.73 µM |  |  |  |  |  | Nc1ccc(Oc2ccc3c(c2)B(O)OC3)cc1 |
